Usually IC50 stands for the concentration at which inhibition is half-maximal. Read a high IC50 as lower potency. In general, Ki refers to the equilibrium dissociation constant of an inhibitor or competing ligand from its target.

In test [1] the target is T1, Bromodomain-containing protein 4 (Homo sapiens, UniProt O60885). The test is described as follows: Inhibition of BRD4-BD1 (44 to 168 residues) (unknown origin) using histone H4 peptide as substrate preincubated for 15 mins followed by addition of substrate measured after 60 mins by AlphaScreen assay. (In Alpha technology, singlet oxygen from a donor bead excites a nearby acceptor bead.)

In test [2] the target is T1, Bromodomain-containing protein 4. The test is described as follows: Inhibition of BRD4-BD2 (333 to 460 residues) (unknown origin) using histone H4 peptide as substrate preincubated for 15 mins followed by addition of substrate measured after 60 mins by AlphaScreen assay.
A further test relates to HL-60. The test is described as follows: Antiproliferative activity against BRD4-sensitive human HL60 cells after 72 hrs by CCK8 assay. Format: functional, cell-based. The following applies: HL-60, 72 h. The essentials: (§1)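 Cells seeded at 1 × 10^4 per well in 100 µL IMDM with 20% FBS. After 12 h, triple-diluted compound series added in 50 µL. Read 72 h after seeding: CCK-8 reagent added, 4 h at 37 °C, absorbance at 450 nm, blank-corrected relative to untreated control. IC50 fitted from the curve. Means ± SD from three independent experiments.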
Background: Formazan colour is commonly taken as a measure of viable cells.

A further test concerns K562. The test is described as follows: Antiproliferative activity against BRD4-independent human K562 cells after 72 hrs by CCK8 assay. The class given is functional, cell-based. Particulars: K562, 72 h. The essentials: as §1
A further test has as its system MV4-11. The test is described as follows: Antiproliferative activity against BRD4-sensitive human MV411 cells after 72 hrs by CCK8 assay. Format: functional, cell-based. The following applies: MV4-11, 72 h. The essentials: as §1
For test [3], the target named is T1, Bromodomain-containing protein 4. The test is described as follows: Inhibition of recombinant human His-tagged BRD4-BD1 expressed in bacteria using biotinylated H4-tetraacetyl peptide as substrate after 20 mins by AlphaScreen assay.

As for `CC(=O)Nc1ccc(CNc2cccc(Oc3ccc(S(C)(=O)=O)cc3-c3cn(C)c(=O)c4cncn34)c2)cc1`, the IC50 in test [1] was determined as 380 nM; in test [2], 180 nM.

Regarding `CCS(=O)(=O)c1ccc(Oc2cccc(NCc3ccc(NC(C)=O)cc3)c2)c(-c2cn(C)c(=O)c3cncn23)c1`, the IC50 in test [1] was 130 nM; in test [2] it was 40 nM; in the test on HL-60, 2860 nM; with K562 it was greater than 10000 nM; in the test on MV4-11, 170 nM.

As to `CCS(=O)(=O)c1ccc(Oc2cccc(NS(=O)(=O)c3ccc(OC)cc3)c2)c(-c2cn(C)c(=O)c3cncn23)c1`, the IC50 is 200 nM in test [1] and 140 nM in test [2].

In the case of `Cn1cc(-c2cc(S(C)(=O)=O)ccc2Oc2ccc(F)cc2F)n2cncc2c1=O`, the IC50 in test [1] is 520 nM; in test [2] it was 580 nM; in the test with HL-60, 2860 nM; in the test with K562, greater than 10000 nM; in the test with MV4-11, 1850 nM.

For `CCS(=O)(=O)c1ccc(Oc2ccc(F)cc2F)c(-c2cn(C)c(=O)c3cncn23)c1`, the IC50 in test [1] is 240 nM; in test [2] it was 260 nM; in the test on HL-60, 620 nM; in the test on K562 it was greater than 10000 nM; in the test with MV4-11, 410 nM.

Take `Cn1cc(-c2cc(S(C)(=O)=O)ccc2Oc2cccc(NCc3ccc(F)cc3)c2)n2cncc2c1=O`: the IC50 is 680 nM in test [1]; 320 nM in test [2]; 1400 nM in the test on HL-60; greater than 10000 nM in the test with K562; 950 nM with MV4-11.

For `COc1cccc(CNc2cccc(Oc3ccc(S(C)(=O)=O)cc3-c3cn(C)c(=O)c4cncn34)c2)c1`, the IC50 in test [1] was 430 nM; in test [2], 190 nM; with HL-60, 1530 nM; in the test with K562 it was greater than 10000 nM; in the test on MV4-11 it was 1160 nM.

With `CCS(=O)(=O)c1ccc(Oc2cccc(NS(=O)(=O)c3cccs3)c2)c(-c2cn(C)c(=O)c3cncn23)c1`, the concentration for half-maximal inhibition (IC50) in test [1] was 390 nM; in test [2], 280 nM.

`CCS(=O)(=O)c1ccc(Oc2ccc(F)cc2)c(-c2cn(C)c(=O)c3cncn23)c1`: the IC50 was 200 nM in test [1]; 220 nM in test [2]; 940 nM in the test with HL-60; greater than 10000 nM in the test with K562; 780 nM in the test on MV4-11.

For `CCS(=O)(=O)Nc1ccc(Oc2ccc(F)cc2F)c(-c2cn(C)c(=O)c3[nH]ccc23)c1` [MIVEBRESIB], the IC50 was 74 nM in test [1]; 69 nM in test [2]; 90 nM in the test with HL-60; greater than 10000 nM with K562; 70 nM in the test on MV4-11. Further, in test [3], the Ki came out at 15 nM.

Regarding `Cc1sc2c(c1C)C(c1ccc(Cl)cc1)=N[C@@H](CC(=O)OC(C)(C)C)c1nnc(C)n1-2`, the IC50 in the test with HL-60 stood at 110 nM; in the test on K562 it was 9120 nM; in the test with MV4-11, 80 nM.

For `CCS(=O)(=O)c1ccc(Oc2cccc(NS(=O)(=O)c3ccccc3F)c2)c(-c2cn(C)c(=O)c3cncn23)c1`, the IC50 is 240 nM in test [1] and 170 nM in test [2].

With `CCS(=O)(=O)c1ccc(Oc2cccc(NCc3ccc(C#N)cc3)c2)c(-c2cn(C)c(=O)c3cncn23)c1`, the IC50 in test [1] is 130 nM; in test [2] it was 76 nM; with HL-60 it was 570 nM; in the test on K562 it was greater than 10000 nM; with MV4-11 it was 180 nM.

Turning to `Cn1cc(-c2cc(S(C)(=O)=O)ccc2Oc2cccc(NCc3ccc(C#N)cc3)c2)n2cncc2c1=O`, the IC50 in test [1] is 350 nM; in test [2], 180 nM; with HL-60, 6100 nM; in the test on K562 it was greater than 10000 nM; in the test with MV4-11, 4200 nM.
